Experimental data as given in ChEMBL document CHEMBL1129380, “Synthesis, activity, and molecular modeling of a new series of tricyclic pyridazinones as selective aldose reductase inhibitors” (J Med Chem, 1996).

Experiments:
Bos taurus = species on record: Bos taurus; assay: Inhibition of Aldehyde reductase 1; set-up: concentration or dose not given beside the values; details: concentration not given here
Outline: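 Partially purified bovine kidney ALR1 (ammonium sulfate fractionation plus DEAE-52 batch step, 11.3 mU/mg), at 3.5 mU/mL. Assay at 37 °C with 20 mM D-glucuronate and 0.12 mM NADPH in 0.1 M sodium phosphate, pH 7.2. Inhibitor added in DMSO, kept at 1%. NADPH oxidation read at 340 nm against a substrate-free blank. IC50 from the log dose–inhibition curve, duplicates.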

[1] = target: T1, Glutathione reductase, mitochondrial (Homo sapiens, UniProt P00390); assay: (§1) Inhibition of glutathione reductase; set-up: species or system Saccharomyces cerevisiae
T1 sequence (P00390 whole entry): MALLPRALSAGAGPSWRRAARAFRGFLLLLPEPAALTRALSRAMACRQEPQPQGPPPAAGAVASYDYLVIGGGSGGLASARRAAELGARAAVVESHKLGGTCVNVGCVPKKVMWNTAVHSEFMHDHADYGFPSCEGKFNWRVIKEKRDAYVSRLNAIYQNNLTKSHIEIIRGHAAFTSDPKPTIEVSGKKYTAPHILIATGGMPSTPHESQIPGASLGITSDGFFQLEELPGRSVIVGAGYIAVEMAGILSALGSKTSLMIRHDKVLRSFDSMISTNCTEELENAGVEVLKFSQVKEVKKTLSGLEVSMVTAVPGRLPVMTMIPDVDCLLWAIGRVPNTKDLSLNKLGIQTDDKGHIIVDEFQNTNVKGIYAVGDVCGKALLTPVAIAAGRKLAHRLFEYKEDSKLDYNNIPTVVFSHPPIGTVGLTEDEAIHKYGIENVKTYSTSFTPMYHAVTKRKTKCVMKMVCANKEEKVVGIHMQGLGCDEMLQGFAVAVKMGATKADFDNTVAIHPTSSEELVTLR

[2] = target: Aldo-keto reductase family 1 member B1 (Bos taurus) (UniProt P16116); assay: (§2) Evaluated for inhibition of Aldose reductase 2
Outline: (§3)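 Calf lens ALR2, partially purified by DE-52 (6.5 mU/mg), at 3.5 mU/mL. Assay at 37 °C with 4.7 mM D,L-glyceraldehyde and 0.11 mM NADPH in 0.25 M sodium phosphate, pH 6.8, with 0.38 M ammonium sulfate. Inhibitor in DMSO (1% final). A340 decrease corrected by a no-substrate blank.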

[3] = target: Sorbitol dehydrogenase (Ovis aries) (UniProt P07846); assay: Inhibition of sorbitol dehydrogenase from sheep liver (40 U/mg of protein)
Sorbitol dehydrogenase (Ovis aries), sequence (P07846 whole entry, looked up): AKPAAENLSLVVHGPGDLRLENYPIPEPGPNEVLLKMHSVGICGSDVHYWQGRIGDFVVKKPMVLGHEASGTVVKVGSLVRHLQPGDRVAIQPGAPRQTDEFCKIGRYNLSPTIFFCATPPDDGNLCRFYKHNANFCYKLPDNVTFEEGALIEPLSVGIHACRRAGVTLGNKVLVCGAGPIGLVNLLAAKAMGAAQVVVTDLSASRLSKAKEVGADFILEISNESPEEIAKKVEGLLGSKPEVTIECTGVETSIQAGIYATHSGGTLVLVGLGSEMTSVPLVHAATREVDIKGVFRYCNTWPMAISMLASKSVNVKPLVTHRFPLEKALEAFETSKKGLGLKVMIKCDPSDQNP

[4] = target: Aldo-keto reductase family 1 member B1 (Bos taurus, UniProt P16116); assay: as §2; outline: as §3
[5] = target: T2, Glutathione reductase, mitochondrial (Homo sapiens) (UniProt P00390); assay: Inhibition of glutathione reductase at 138 uM; details: Saccharomyces cerevisiae
T2 sequence (whole entry): T1 sequence (P00390 whole entry)

[6] = target: T2, Glutathione reductase, mitochondrial (Homo sapiens); assay: as §1; details: Saccharomyces cerevisiae; concentration not given here
[7] = target: Sorbitol dehydrogenase (Ovis aries) (UniProt P07846); assay: Inhibition of sorbitol dehydrogenase from sheep liver (40 U/mg of protein); details: concentration not given here
[8] = target: T2, Glutathione reductase, mitochondrial (Homo sapiens); assay: Inhibition of glutathione reductase at 149 uM; details: Saccharomyces cerevisiae

SMILES	inhibition (Bos taurus) [%]	IC50 [3]	IC50 [4] [µM]	further results
O=C(O)c1c(O)nnc2c1Cc1ccccc1-2	0	No inhibition	–	Inhibition [1]: 12.3%; inhibition [2]: 5.3%
O=C1NC(=O)[C@@]2(CCOc3ccc(F)cc32)N1 [SORBINIL]	–	No inhibition	–	–
Cc1cc(C)c2c(c1)-c1nn(CC(=O)O)c(=O)cc1CC2	–	No inhibition	6.44	–
O=C(O)Cn1nc2c(c(C(=O)O)c1=O)CCCc1ccccc1-2	10.3	–	–	inhibition [2]: 12.1%
COc1cc2c(cc1OC)-c1nn(CCC(=O)O)c(=O)cc1CC2	8	No inhibition	162	–
O=C(O)c1c2c(n[nH]c1=O)-c1ccccc1CC2	–	–	–	Inhibition [1]: 18.9%
O=C(O)Cn1nc2c(c(C(=O)O)c1=O)Cc1ccccc1-2	–	No inhibition	–	inhibition [6]: 22.3%; inhibition [2]: 32.4%
COc1ccc2c(C(=S)N(C)CC(=O)O)cccc2c1C(F)(F)F [TOLRESTAT]	–	–	–	inhibition [7]: 16.4%
COc1cc2c(cc1OC)-c1nn(CC(=O)O)c(=O)cc1C2	44.1	No inhibition	26.4	inhibition [8]: 11.2%
Cc1cc(C)c2c(c1)C1=NN(CC(=O)O)C(=O)CC1CC2 (stereo unspecified)	21.8	–	63.5	–
O=C(O)c1c(O)nnc2c1CCc1ccccc1-2	8.3	No inhibition	–	inhibition [2]: 9.9%
O=C(O)c1c2c(n[nH]c1=O)-c1ccccc1CCC2	6.8	–	–	inhibition [2]: 13.2%
COc1cc2c(cc1OC)-c1nn(CC(=O)O)c(=O)cc1CC2	11.3	No inhibition	114	–

Now from value to molecule, other results behind:

inhibition (Bos taurus) [%]	IC50 [3]	IC50 [4] [µM]	SMILES	further results
–	No inhibition	11.4	O=C(O)CCCn1nc2c(cc1=O)CCc1ccccc1-2	–
–	No inhibition	51.5	Cc1cc(C)c2c(c1)-c1nn(CCC(=O)O)c(=O)cc1CC2	–
–	No inhibition	12.6	O=C(O)Cn1nc2c(cc1=O)CCc1ccccc1-2	inhibition [5]: 4.2%
32.7	No inhibition	133	O=C(O)CCn1nc2c(cc1=O)CCc1ccccc1-2	–
–	No inhibition	33	O=C(O)Cn1nc2c(c(C(=O)O)c1=O)CCc1ccccc1-2	inhibition [6]: 23.7%
22.1	No inhibition	17.4	Cc1cc(C)c2c(c1)-c1nn(CCCC(=O)O)c(=O)cc1CC2	–
–	No inhibition	–	O=C(O)Cn1nc2c(cc1=O)Cc1ccccc1-2	inhibition [6]: 9.4%; inhibition [2]: 35.8%
10.1	No inhibition	7.56	COc1cc2c(cc1OC)-c1nn(CCCC(=O)O)c(=O)cc1CC2	–
15.1	No inhibition	76.2	O=C(O)Cn1nc2c(cc1=O)CCCc1ccccc1-2	–
